Test [1] relates to PC-12. Briefly: Increase of nerve growth factor-stimulated neurite growth in rat PC12D cells at 10 to 100 umol after 48 hrs. Format: functional, cell-based. The essentials:
(§1)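 PC12D cells detached with 1 mmol EGTA in PBS for 30 min, seeded at 2 × 10^4 cells/well on poly-L-lysine. After 24 h, switched to medium with 1% fetal calf serum, 2% horse serum, NGF 2 ng/mL plus compound at 10, 30 or 100 µmol (DMSO stocks 50 mmol). Fixed after 48 h with 2% glutaraldehyde, 37 °C, 1 h.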

Test [2] relates to PC-12. The test can be described thus: Induction of neurite growth in rat PC12D cells at 10 umol after 48 hrs. Type of test: functional, cell-based. The essentials: (§2)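 No NGF was added. PC12D cells were detached with EGTA/PBS and plated on poly-L-lysine. After 24 h they went into medium with 1% fetal calf serum and 2% horse serum plus compound (DMSO stocks 50 mmol). Cells were fixed after 48 h in 2% glutaraldehyde. The percentage with processes ≥ cell-body diameter was scored by phase-contrast microscopy: 3 fields/well, 6 wells/sample.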

Test [3] relates to PC-12. The test can be described thus: Induction of neurite growth in rat PC12D cells at 30 umol after 48 hrs. Format: functional, cell-based. The essentials:
as §2

Test [4] concerns PC-12. The test can be described thus: Induction of neurite growth in rat PC12D cells at 100 umol after 48 hrs. Type of test: functional, cell-based. The essentials:
as §2

In test [5] the test system is PC-12. The test can be described thus: Increase of nerve growth factor-stimulated neurite growth in rat PC12D cells at 100 umol after 48 hrs. Type of test: functional. The essentials: as §1

Structures are written as SMILES. Activity calls are given as the source filed them. No cut-off for these calls is given here.

Take `CC(=O)O[C@@H]1[C@@H](O)[C@H](C)O[C@@H](OC[C@H]2O[C@@H](Oc3cc4oc(-c5ccc(O)cc5)cc(=O)c4c(O)c3O)[C@H](O)[C@@H](O)[C@@H]2O)[C@@H]1OC(C)=O`: the result in the test with PC-12 [1] was inactive.
Still for that read-out and setting: the value for `C=CCc1ccc(O[C@@H]2O[C@H](CO)[C@@H](O)[C@H](O)[C@H]2O)c(OC)c1` was “inactive”.
On to `CC(=O)O[C@@H]1[C@@H](O)[C@H](C)O[C@@H](OC[C@H]2O[C@@H](Oc3cc(O)c4c(=O)cc(-c5ccc(O)cc5)oc4c3)[C@H](O)[C@@H](O)[C@@H]2O)[C@@H]1O`, for which the outcome in the test with PC-12 [2], with PC-12 [3] and in the test on PC-12 [4] was inactive. The same compound showed an Activity in the test on PC-12 [5] of 16.1%.
Take `CC(=O)O[C@@H]1[C@@H](O)[C@H](C)O[C@@H](OC[C@H]2O[C@@H](Oc3cc(O)c4c(=O)cc(-c5ccc(O)cc5)oc4c3)[C@H](O)[C@@H](O)[C@@H]2O)[C@@H]1OC(C)=O`: the result in the test on PC-12 [2], in the test on PC-12 [3] and in the test with PC-12 [4] was inactive. Further, the Activity in the test with PC-12 [5] worked out at 14.9%.

These data come from ChEMBL document CHEMBL1151190, “Acetylated flavonoid glycosides potentiating NGF action from Scoparia dulcis” (2004).
